Measurements as given in ChEMBL document CHEMBL1152413, “Glucose-based spiro-heterocycles as potent inhibitors of glycogen phosphorylase” (Bioorg Med Chem, 2009).
Calls of active or inactive are those of the source. No cut-off for these calls is given here.

Experiments:
[1] = target: T1, Glycogen phosphorylase, muscle form (Oryctolagus cuniculus) (UniProt P00489); test: Inhibition of rabbit muscle glycogen phosphorylase b at 625 uM by Lineweaver-Burke plot analysis
T1 sequence (whole entry): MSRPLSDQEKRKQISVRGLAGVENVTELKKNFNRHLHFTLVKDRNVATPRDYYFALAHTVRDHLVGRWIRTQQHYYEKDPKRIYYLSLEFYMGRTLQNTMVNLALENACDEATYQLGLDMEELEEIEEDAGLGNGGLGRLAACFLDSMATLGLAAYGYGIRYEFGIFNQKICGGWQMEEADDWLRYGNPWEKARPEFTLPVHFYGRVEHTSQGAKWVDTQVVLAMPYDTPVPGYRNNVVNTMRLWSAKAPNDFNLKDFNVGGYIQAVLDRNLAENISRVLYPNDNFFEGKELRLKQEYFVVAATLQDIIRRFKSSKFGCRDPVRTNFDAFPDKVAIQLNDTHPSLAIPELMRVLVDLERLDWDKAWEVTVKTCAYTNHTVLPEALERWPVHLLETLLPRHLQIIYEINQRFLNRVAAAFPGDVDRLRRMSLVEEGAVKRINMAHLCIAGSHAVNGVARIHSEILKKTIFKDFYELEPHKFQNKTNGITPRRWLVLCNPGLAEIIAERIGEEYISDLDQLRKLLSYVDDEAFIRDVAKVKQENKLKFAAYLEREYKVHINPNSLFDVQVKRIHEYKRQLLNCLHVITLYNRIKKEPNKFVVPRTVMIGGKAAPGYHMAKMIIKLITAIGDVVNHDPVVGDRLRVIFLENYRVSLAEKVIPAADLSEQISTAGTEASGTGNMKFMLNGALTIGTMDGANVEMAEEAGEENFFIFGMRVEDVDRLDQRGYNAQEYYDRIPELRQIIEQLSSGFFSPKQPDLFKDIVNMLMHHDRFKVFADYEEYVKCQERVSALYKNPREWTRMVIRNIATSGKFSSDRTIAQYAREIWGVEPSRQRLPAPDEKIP
How it was run: (§1)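 Glycogen phosphorylase b isolated from rabbit skeletal muscle (Fischer–Krebs method with dithiothreitol in place of L-cysteine), recrystallized at least three times. Assayed in glycogen-synthesis direction with α-D-glucose-1-phosphate 2–20 mM, glycogen 1% w/v and AMP 1 mM held constant. Inhibitors were dissolved in DMSO and diluted into 50 mM triethanolamine, 1 mM EDTA, 1 mM DTT, keeping final DMSO below 1%. Activities were analysed as Lineweaver–Burk plots by nonlinear fitting.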

[2] = target: T1, Glycogen phosphorylase, muscle form (Oryctolagus cuniculus); test: Inhibition of rabbit muscle glycogen phosphorylase b at 312.5 uM by Lineweaver-Burke plot analysis; how it was run: as §1
[3] = target: T2, Glycogen phosphorylase, muscle form (Oryctolagus cuniculus, UniProt P00489); test: Inhibition of rabbit muscle glycogen phosphorylase b by Lineweaver-Burke plot analysis; how it was run: as §1
T2 sequence (P00489 whole entry): T1 sequence (whole entry)

[4] = target: T2, Glycogen phosphorylase, muscle form
[5] = Solubility in DMSO; format: physicochemical

In the case of `OC[C@H]1O[C@@H](S/C(=N\O)c2ccncc2)[C@H](O)[C@@H](O)[C@@H]1O`, the inhibition [1] is reported as “inactive”.

For `COc1ccc(/C(=N/O)S[C@@H]2O[C@H](CO)[C@@H](O)[C@H](O)[C@H]2O)cc1`, the inhibition [2] was “inactive”.

`O=[N+]([O-])c1ccc(C2=NO[C@]3(O[C@H](CO)[C@@H](O)[C@H](O)[C@H]3O)S2)cc1` gave an IC50 [3] of 250 µM.

`OC[C@H]1O[C@]2(ON=C(c3ccc(F)cc3)S2)[C@H](O)[C@@H](O)[C@@H]1O` showed a Ki [4] of 48 µM.

In the case of `OC[C@H]1O[C@@]2(ON=C(c3ccncc3)S2)[C@H](O)[C@@H](O)[C@@H]1O`, the inhibition [1] is reported as “inactive”.

In the case of `N#Cc1ccc(/C(=N/O)S[C@@H]2O[C@H](CO)[C@@H](O)[C@H](O)[C@H]2O)cc1`, the inhibition [1] is reported as “inactive”.

`COc1ccc(C2=NO[C@]3(O[C@H](CO)[C@@H](O)[C@H](O)[C@H]3O)S2)cc1` showed a Ki [4] of 8.2 µM.

In the case of `OC[C@H]1O[C@@H](S/C(=N\O)c2ccc3ccccc3c2)[C@H](O)[C@@H](O)[C@@H]1O`, the solubility [5] is reported as “Insoluble”.

In the case of `N#Cc1ccc(C2=NO[C@]3(O[C@H](CO)[C@@H](O)[C@H](O)[C@H]3O)S2)cc1`, the IC50 [3] is reported as 700 µM.

In the case of `OC[C@H]1O[C@]2(ON=C(c3ccc(-c4ccccc4)cc3)S2)[C@H](O)[C@@H](O)[C@@H]1O`, the IC50 [3] is reported as 250 µM.

With `O=[N+]([O-])c1ccc(/C(=N/O)S[C@@H]2O[C@H](CO)[C@@H](O)[C@H](O)[C@H]2O)cc1` the IC50 [3] was > 10000 µM.

For `O=[N+]([O-])c1ccc(/C(=N\O)N[C@@H]2O[C@H](CO)[C@@H](O)[C@H](O)[C@H]2O)cc1`, the inhibition [1] was “inactive”.

In the case of `OC[C@H]1O[C@@H](S/C(=N\O)c2ccc(-c3ccccc3)cc2)[C@H](O)[C@@H](O)[C@@H]1O`, the solubility [5] is reported as “Insoluble”.

`N#Cc1ccc(/C(=N\O)N[C@@H]2O[C@H](CO)[C@@H](O)[C@H](O)[C@H]2O)cc1` showed a Ki [4] of 1800 µM.
